Reference: ChEMBL document CHEMBL1153263, “3-Acrylamide-4-aryloxyindoles: synthesis, biological evaluation and metabolic stability of potent and selective EP3 receptor antagonists” (Bioorg Med Chem Lett, 2009)

Columns and labels:
[1] = biological target: Prostaglandin F2-alpha receptor (Homo sapiens, UniProt P43088); assay: Displacement of radioligand from FP receptor
[2] = biological target: Prostaglandin E2 receptor EP4 subtype (Homo sapiens, UniProt P35408); assay: Displacement of radioligand from EP4 receptor
[3] = biological target: T1, Prostaglandin E2 receptor EP3 subtype (Homo sapiens, UniProt P43115); assay: Displacement of [3H]PGE2 from human EP3 receptor at 20 uM in presence of normal buffer
T1 sequence (P43115 whole entry): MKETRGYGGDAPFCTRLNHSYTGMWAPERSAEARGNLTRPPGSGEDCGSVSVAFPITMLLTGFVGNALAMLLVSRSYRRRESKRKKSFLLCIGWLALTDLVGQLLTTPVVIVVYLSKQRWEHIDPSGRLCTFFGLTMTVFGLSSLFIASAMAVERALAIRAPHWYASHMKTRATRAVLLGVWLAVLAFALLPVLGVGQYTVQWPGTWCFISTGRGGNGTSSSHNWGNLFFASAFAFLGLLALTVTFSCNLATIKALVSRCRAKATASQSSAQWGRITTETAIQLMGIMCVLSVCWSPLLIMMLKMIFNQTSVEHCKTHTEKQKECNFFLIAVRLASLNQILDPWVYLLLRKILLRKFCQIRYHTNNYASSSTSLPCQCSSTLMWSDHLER

[4] = biological target: T2, Prostaglandin E2 receptor EP1 subtype (Homo sapiens, UniProt P34995); assay: Displacement of radioligand from EP1 receptor
T2 sequence (P34995 whole entry): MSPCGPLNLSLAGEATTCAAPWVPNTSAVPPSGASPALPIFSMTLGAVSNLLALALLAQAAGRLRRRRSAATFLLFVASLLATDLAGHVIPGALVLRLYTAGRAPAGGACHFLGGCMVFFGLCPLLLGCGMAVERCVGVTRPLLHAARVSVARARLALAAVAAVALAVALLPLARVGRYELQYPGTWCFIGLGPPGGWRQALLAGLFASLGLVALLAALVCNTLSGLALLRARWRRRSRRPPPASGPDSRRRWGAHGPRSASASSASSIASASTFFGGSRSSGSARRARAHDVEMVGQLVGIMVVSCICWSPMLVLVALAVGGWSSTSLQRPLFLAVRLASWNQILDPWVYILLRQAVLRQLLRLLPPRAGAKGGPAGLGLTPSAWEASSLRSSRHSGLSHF

[5] = biological target: T3, Prostaglandin E2 receptor EP3 subtype (Homo sapiens) (UniProt P43115); assay: Ratio IC50 for human EP3 receptor in presence of human serum to IC50 for human EP3 in absence of human serum
T3 sequence (whole entry): T1 sequence (P43115 whole entry)

[6] = biological target: Prostaglandin E2 receptor EP2 subtype (Homo sapiens, UniProt P43116); assay: Displacement of radioligand from EP2 receptor
[7] = biological target: T1, Prostaglandin E2 receptor EP3 subtype; assay: Displacement of [3H]PGE2 from human EP3 receptor at 20 uM in presence of 10% human serum
[8] = Metabolic stability in human liver microsome assessed as compound remaining at 5 uM after 30 mins; type: ADME; details: liver microsomes, read-out: Stability
In short: (§1)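 Liver microsomes at 0.8 mg/mL protein incubated with compound at 5 µM. Percent parent remaining after 30 min measured by LC–MS/MS.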

[9] = Metabolic stability in mouse liver microsome assessed as compound remaining at 5 uM after 30 mins; type: ADME; details: liver microsomes, read-out: Stability; in short: as §1
[10] = Metabolic stability in monkey liver microsome assessed as compound remaining at 5 uM after 30 mins; type: ADME, Macaca mulatta; details: rhesus monkey, liver microsomes; read-out: Stability; in short: as §1
[11] = Metabolic stability in dog liver microsome assessed as compound remaining at 5 uM after 30 mins; type: ADME, Canis lupus familiaris; details: liver microsomes, read-out: Stability; in short: as §1
[12] = Metabolic stability in rat liver microsome assessed as compound remaining at 5 uM after 30 mins; type: ADME; details: liver microsomes, read-out: Stability; in short: as §1
[13] = biological target: T1, Prostaglandin E2 receptor EP3 subtype; assay: Antagonist activity at human EP3-2 receptor expressed in CHOK1 cells; type: functional, cell-based, CHO-K1
In short: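 Stably transfected CHO-K1 cells expressing hEP3II, plated at 10⁵ cells/well and cultured overnight at 37 °C, 5% CO2. Washed with PBS, pre-incubated 30 min at 37 °C in serum-free medium with 1 mM IBMX. Stimulated with PGE2 (5×10⁻⁹ M) plus forskolin (5×10⁻⁶ M) ± compound (10⁻⁴–10⁻¹³ M) for 10 min at 37 °C. cAMP measured by EIA; EC50 from sigmoid non-linear regression.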

[14] = system: Brain; assay: Brain concentration in NMRI mouse at 2 mg/kg, iv; type: ADME, organism-based; parameters: dose 2 mg/kg, route intravenous; details: in vivo
In short: (§2)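 Mouse iv exposure screen. Plasma and brain concentrations sampled 15 min after dosing.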

[15] = system: Mus musculus; assay: Plasma concentration in NMRI mouse at 2 mg/kg, iv; type: ADME, organism-based; parameters: dose 2 mg/kg, route intravenous; details: in vivo; in short: as §2
[16] = biological target: Prostacyclin receptor (Homo sapiens, UniProt P43119); assay: Displacement of radioligand from IP receptor
[17] = Antiplatelet activity against rat platelet assessed as platelet aggregation; type: functional, cell-based
[18] = Antiplatelet activity against human platelet assessed as platelet aggregation; type: functional, cell-based

Chain of Prostaglandin E2 receptor EP4 subtype (P35408 whole entry): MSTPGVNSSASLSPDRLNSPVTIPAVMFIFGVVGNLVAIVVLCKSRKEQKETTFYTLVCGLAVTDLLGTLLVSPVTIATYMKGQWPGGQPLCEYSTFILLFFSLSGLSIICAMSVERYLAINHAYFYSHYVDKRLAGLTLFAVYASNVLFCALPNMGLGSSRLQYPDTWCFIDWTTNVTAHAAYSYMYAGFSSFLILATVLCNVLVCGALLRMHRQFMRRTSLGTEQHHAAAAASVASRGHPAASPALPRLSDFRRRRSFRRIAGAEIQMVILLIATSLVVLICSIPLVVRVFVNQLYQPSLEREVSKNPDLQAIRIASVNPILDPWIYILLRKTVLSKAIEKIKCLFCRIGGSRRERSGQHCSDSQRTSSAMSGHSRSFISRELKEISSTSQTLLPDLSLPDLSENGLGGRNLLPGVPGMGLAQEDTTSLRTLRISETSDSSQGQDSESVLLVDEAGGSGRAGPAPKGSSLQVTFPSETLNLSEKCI
Chain of Prostaglandin E2 receptor EP2 subtype (P43116 whole entry): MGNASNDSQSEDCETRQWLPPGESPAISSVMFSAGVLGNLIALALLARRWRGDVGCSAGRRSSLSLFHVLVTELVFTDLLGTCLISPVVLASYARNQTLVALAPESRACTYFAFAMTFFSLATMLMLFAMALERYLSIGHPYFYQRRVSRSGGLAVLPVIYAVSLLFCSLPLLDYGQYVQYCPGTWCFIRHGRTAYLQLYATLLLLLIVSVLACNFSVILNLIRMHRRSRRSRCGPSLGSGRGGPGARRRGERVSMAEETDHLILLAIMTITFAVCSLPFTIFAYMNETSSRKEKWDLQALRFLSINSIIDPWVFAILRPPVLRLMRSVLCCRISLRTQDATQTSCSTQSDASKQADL
Chain of Prostacyclin receptor (P43119 whole entry): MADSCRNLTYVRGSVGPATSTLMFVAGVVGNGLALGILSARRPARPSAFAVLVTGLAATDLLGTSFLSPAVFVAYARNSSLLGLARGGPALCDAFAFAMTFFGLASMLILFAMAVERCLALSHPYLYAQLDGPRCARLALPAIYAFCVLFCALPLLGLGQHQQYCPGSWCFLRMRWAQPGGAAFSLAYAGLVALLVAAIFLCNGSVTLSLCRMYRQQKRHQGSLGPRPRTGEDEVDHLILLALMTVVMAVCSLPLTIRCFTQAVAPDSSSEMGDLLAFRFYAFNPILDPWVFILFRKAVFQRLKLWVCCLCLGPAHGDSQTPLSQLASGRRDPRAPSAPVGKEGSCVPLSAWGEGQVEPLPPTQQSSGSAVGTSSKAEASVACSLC
Chain of Prostaglandin F2-alpha receptor (P43088 whole entry): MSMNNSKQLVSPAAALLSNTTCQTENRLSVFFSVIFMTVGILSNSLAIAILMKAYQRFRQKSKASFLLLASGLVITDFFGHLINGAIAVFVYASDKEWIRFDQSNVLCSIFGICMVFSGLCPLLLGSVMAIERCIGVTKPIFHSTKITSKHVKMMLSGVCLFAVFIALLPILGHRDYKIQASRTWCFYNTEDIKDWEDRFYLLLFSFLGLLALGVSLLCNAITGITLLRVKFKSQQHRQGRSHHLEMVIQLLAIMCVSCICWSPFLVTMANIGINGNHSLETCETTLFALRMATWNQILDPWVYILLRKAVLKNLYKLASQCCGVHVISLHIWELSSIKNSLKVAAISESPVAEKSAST

SMILES | IC50 [1] | IC50 [2] | IC50 [3] | IC50 [4] | Ratio IC50 [5] | IC50 [6] | IC50 [7] | remaining at 0.5 h, 5 µM [8] | remaining at 0.5 h, 5 µM [9] | remaining at 0.5 h, 5 µM [10] | remaining at 0.5 h, 5 µM [11] | remaining at 0.5 h, 5 µM [12] | EC50 [13] | Drug uptake [14] | Cp [15] | IC50 [16] | EC50 [17] | EC50 [18]
Cn1cc(/C=C/C(=O)NS(=O)(=O)c2cc(F)c(F)cc2F)c2c(Oc3ccc(Cl)c(F)c3)cccc21 | 2230 nM | 10000 nM | 6.7 nM | 1370 nM | 8 | 10000 nM | 53.9 nM |  |  |  |  |  |  |  |  |  |  | 
Cn1cc(/C=C/C(=O)NS(=O)(=O)c2ccc(F)c(F)c2)c2c(Oc3ccc(Cl)cc3Cl)cccc21 | 1970 nM | 14600 nM | 11.8 nM | 3860 nM | 2 | 9600 nM | 23.7 nM | 74.7% | 69% | 53.8% | 104% | 30.6% | 26.1 nM |  |  |  |  | 
Cn1cc(/C=C/C(=O)NS(=O)(=O)c2cc(F)c(F)cc2F)c2c(Oc3ccc(F)c(Cl)c3)cccc21 | 3160 nM | > 10000 nM | 9.7 nM | > 10000 nM | 6.3 | > 10000 nM | 61.1 nM |  |  |  |  |  |  |  |  |  |  | 
Cn1cc(/C=C/C(=O)NS(=O)(=O)c2ccc(F)c(F)c2)c2c(Oc3ccc4ccccc4c3)cccc21 | 3590 nM | 12500 nM | 7.4 nM | 1420 nM | 2.1 | 12500 nM | 15.9 nM | 63.6% | 62% | 59% | 69.7% | 24.6% |  | 55.7 ng/mL | 3420 ng/mL | 1880 nM | 12.8 nM | 
Cn1cc(/C=C/C(=O)NS(=O)(=O)c2cc(F)c(F)cc2F)c2c(Oc3ccc(Cl)c(Cl)c3)cccc21 | 4640 nM | 13000 nM | 2.6 nM | 5320 nM | 17.1 | 7680 nM | 45.2 nM |  |  |  |  |  |  |  |  |  |  | 
Cn1cc(/C=C/C(=O)NS(=O)(=O)c2ccc(F)c(F)c2)c2c(Oc3ccc(Cl)c(Cl)c3)cccc21 | 2400 nM | 20400 nM | 12.4 nM | > 10000 nM | 4.1 | 4200 nM | 50.8 nM | 58.8% |  |  |  | 14.9% |  |  |  |  |  | 
Cn1cc(/C=C/C(=O)NS(=O)(=O)c2cc(F)c(F)cc2F)c2c(Oc3ccc(Cl)cc3Cl)cccc21 | 3570 nM | > 10000 nM | 3.2 nM |  | 5.2 | 9300 nM | 16.7 nM | 74.7% |  |  |  | 39.1% |  |  |  |  |  | 
Cn1cc(/C=C/C(=O)NS(=O)(=O)c2cc(F)c(F)cc2F)c2c(Oc3ccc4ccccc4c3)cccc21 |  |  | 9.2 nM |  | 3.1 |  | 28 nM | 91.2% |  |  | 90.4% | 32% |  | 29.1 ng/mL | 1518 ng/mL |  | 11.6 nM | 8.1 nM
Cn1cc(/C=C/C(=O)NS(=O)(=O)c2ccc(F)c(F)c2)c2c(Oc3ccc(Cl)cc3F)cccc21 | 3190 nM | > 10000 nM | 7.2 nM | > 10000 nM | 17.2 | > 10000 nM | 124 nM | 113% |  |  |  | 40% |  |  |  | > 10000 nM |  | 
Cn1cc(/C=C/C(=O)NS(=O)(=O)c2cccc(Cl)c2)c2c(Oc3ccc4ccccc4c3)cccc21 |  |  | 15.7 nM |  | 2.2 |  | 35 nM | 79% |  |  | 80.6% | 33.3% |  |  |  |  |  | 
Cn1cc(/C=C/C(=O)NS(=O)(=O)c2ccc(F)c(F)c2)c2c(Oc3ccc4ncccc4c3)cccc21 |  |  | 1.9 nM |  | 68.7 |  | 130 nM |  |  |  |  |  |  |  |  |  |  | 
Cn1cc(/C=C/C(=O)NS(=O)(=O)c2cc(F)c(F)cc2F)c2c(Oc3ccc(Cl)cc3F)cccc21 |  |  | 4.4 nM |  | 35.6 |  | 156 nM |  |  |  |  |  |  |  |  |  |  | 
Cn1cc(/C=C/C(=O)NS(=O)(=O)c2ccc(F)cc2F)c2c(Oc3ccc4ccccc4c3)cccc21 |  |  | 3.5 nM |  | 32.7 |  | 115 nM |  |  |  |  |  |  |  |  |  |  | 
Cn1cc(/C=C/C(=O)NS(=O)(=O)c2ccc(Cl)cc2Cl)c2c(Oc3ccc4ccccc4c3)cccc21 |  |  | 54.1 nM |  | 28.5 |  | 1540 nM |  |  |  |  |  |  |  |  |  |  | 
Cn1cc(/C=C/C(=O)NS(=O)(=O)c2cc(Cl)cc(Cl)c2)c2c(Oc3ccc4ccccc4c3)cccc21 |  |  | 8.7 nM |  | 37 |  | 321 nM |  |  |  |  |  |  |  |  |  |  | 
Cn1cc(/C=C/C(=O)NS(=O)(=O)c2cc(F)c(F)cc2F)c2c(Oc3ccc(F)cc3Cl)cccc21 |  |  | 18.1 nM |  | 17.5 |  | 316 nM |  |  |  |  |  |  |  |  |  |  | 
Cn1cc(/C=C/C(=O)NS(=O)(=O)c2ccc(F)c(F)c2)c2c(Oc3ccc(F)c(Cl)c3)cccc21 | 1820 nM | > 10000 nM | 26.9 nM |  | 3 | > 10000 nM | 81.5 nM | 91.5% |  |  |  | 32% |  |  |  | 4100 nM |  | 
